High-throughput results from PubChem.
The list is not random: actives were taken first. Their share in the collection is about 3.1%.
S100A4 MyoIIA = blocks human S100A4 binding to myosin IIA peptide. AID 652163. P26447. inhibition, % at 10.7 µM. hit rate 0.14% among 360,000. S100A4/TAMRA-MyoIIA peptide fluorescence polarization;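 active = mean inhibition of at least 70% across replicates, with every replicate also reaching that level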
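Test system – S100A4 monomer (human) · Compound – single-point compound testing · Schedule – 5 min incubation before reading · Probe or stimulus – TAMRA-labelled myosin IIA heavy-chain peptide probe, 5 nM · Benchmarks – neutral control DMSO, positive control TFP · Medium – Calcium-containing HEPES buffer, pH 7.2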
rRNA inh HTS = selective bacterial rRNA inhibition in E. coli | hit rate 1.6% among 350,000 | GFP signal change (wild-type ribosome), % (concentration not given with the values) | E. coli WT GFP vs humanized-ribosome RFP mutants, fluorescence, 24 h; active compounds read low; DMSO median 0, no signal -100;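 active = significant combined selectivity score with lowered wild-type GFP, culture density cut under 30%, mutant RFP and density less affected; inactive = any of these conditions unmet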
CFTR F508del cor = correctors of CFTR F508del function in bronchial epithelial cells; CFBE cells, YFP halide quenching; stimulated with forskolin plus potentiator P3; % fluorescence drop versus neutral controls; activity (quench increase), % at 7.58 µM; hit rate 0.36% among 350,000; AID 720511;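 active = mean added fluorescence quench of at least 8% versus neutral control, with both replicates also reaching 8%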;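 also: cells transiently co-express mutant CFTR-F508del with the halide-sensitive YFP; corrector assay measuring rescue of mutant channel to the surface after 24 h compound exposure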
ERAP1 inh = blocks human ERAP1 aminopeptidase activity; Q9NZ08; recombinant ERAP1, Leu-AMC fluorescence, 60 min; inhibition, % at 10.7 µM; hit rate 0.15% among 340,000;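 active = mean replicate inhibition of at least 30%, or all replicates individually reaching that 30% level; inactive = mean below 30% and not every replicate reaching it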;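 also: 0% = neutral control wells and 100% = L-leucinethiol positive control wells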
SIRT5 block = sirtuin-5 (human) deacylase inhibition; Purified SirT5, succinyl-peptide AMC, trypsin-coupled fluorescence; inhibition, % at 15 µM; hit rate 1.1% among 330,000; in the data active = inhibition above about 15%
An asterisk follows results filed as active; / = not tested or not shown.

SMILES	S100A4 MyoIIA	rRNA inh HTS	CFTR F508del cor	ERAP1 inh	SIRT5 block
CCCN(C)C[C@H]1OCCCC[C@@H](C)Oc2ccc(NS(=O)(=O)c3ccccc3)cc2C(=O)N([C@H](C)CO)C[C@H]1C	14	0	-2	-3	0
O=C(NCCCN=C1NS(=O)(=O)c2ccccc21)c1ccco1	35	2	-1	-11	0
Cc1cc(CNC(=O)COc2ccc(C)c(C)c2)c2ccccc2n1	1	-25*	0	-4	1
O=S(=O)(Cc1cc(NCc2ccccc2)nc(-c2ccccn2)n1)c1ccccc1	-1	-39*	-1	-3	-3
COc1ccc(NC(=O)N(C)C[C@@H]2Oc3ccc(NS(=O)(=O)c4ccc(OC)cc4)cc3CC(=O)N([C@H](C)CO)C[C@@H]2C)cc1	8	6	-2	3	1
C[C@@H]1CCCCO[C@H](CN(C)Cc2ccc(C(=O)O)cc2)[C@H](C)CN([C@@H](C)CO)C(=O)c2cc(NC(=O)CCCN(C)C)ccc2O1	2	0	-1	-5	1
CSc1nsc(N/N=C/c2ccc3c(c2)OCO3)c1C#N	-1	-29*	2	5	3
O=C(O)C1=C[C@@H](O)[C@@H](O)[C@H](O)C1	-2	/	9.7*	-2	-4
C[C@@H]1CN([C@@H](C)CO)C(=O)c2cc(NS(=O)(=O)c3ccccc3)ccc2O[C@@H]1CN(C)Cc1ccc(-c2ccccc2)cc1	-6	0	-2	-3	18*
O=[N+]([O-])c1cccc2nc(-c3ccccc3)c(-c3ccccc3)nc12	-1	-8	1	1	-4
COc1ccc2c(CC(=O)NNC(=O)c3ccc(C)cc3)coc2c1	-4	0	1	-1	21*
COc1ccc(CC(=O)OC(C)C(=O)c2ccc(C)cc2)cc1 (stereo not given)	24	-30*	2	0	-4
Cc1cc(C)n(CCNC(=O)CCc2nnc(CCc3ccccc3)o2)n1	12	17	-6	-4	15*
COc1ccc(C2CC(=O)C=C(NCc3ccc4c(c3)OCO4)C2)cc1 (stereo not given)	-7	-24*	1	1	-4
CC1CCCN(C(=O)Cc2cccc3ccccc23)C1 (stereo not given)	1	-29*	0	-1	3
COc1ccccc1NC(=O)N1C[C@@H]2[C@H](c3ccccc31)[C@@H](CO)N2C(=O)c1ccccc1	9	-6	2	2	1
Cc1cc(C)c(C(=O)OCC(=O)NC(=O)c2ccccc2)c(C)c1	1	-1	0	-4	-3
CCCCOP(=O)(c1ccc(N(C)C)cc1)C(Nc1ccccc1)c1ccccc1 (stereo not given)	4	-3	2	3	1
C[C@@H]1CN([C@@H](C)CO)C(=O)Cc2cc(NC(=O)NC3CCCCC3)ccc2O[C@H]1CN(C)C(=O)Nc1cccc2ccccc12	-7	-1	-1	1	-5
C[C@@H](NC(=O)C[C@@H]1CC[C@@H]2[C@@H](COc3ccc(NS(=O)(=O)c4ccc(Cl)cc4)cc3C(=O)N2C)O1)c1ccccc1	-38	0	0	3	-1
COc1cc2c(cc1OC)CN(C1CCCN(Cc3cc(Cl)ccc3O)C1)CC2 (stereo not given)	-5	-28*	5	-5	-1
COc1ccc([C@H]2CC(=O)C=C(c3ccc4c(c3)OCCO4)C2)cc1	2	-21*	-1	-1	-1
CO[C@@H]1CN(C)C(=O)c2cc(NC(=O)C3CC3)ccc2OC[C@H](C)N(Cc2ccncc2)C[C@@H]1C	-4	-3	-2	3	-2
Cc1c(CCOC(=O)c2ccccc2)sc[n+]1CC(=O)c1ccc(Br)cc1	-5	-48*	/	1	4
COc1ccccc1NC(=O)N(C)C[C@@H]1Oc2cc(Br)ccc2S(=O)(=O)N([C@@H](C)CO)C[C@H]1C	12	-2	-1	0	-1
SMILES	S100A4 MyoIIA	rRNA inh HTS	CFTR F508del cor	ERAP1 inh	SIRT5 block
CCCC#Cc1cnc2c(c1)C(=O)N([C@@H](C)CO)C[C@@H](C)[C@H](CN(C)C(=O)Nc1ccccc1F)O2	5	6	-1	-1	-7
O=C(N/N=C/c1ccccn1)c1cc(-c2ccc3ccccc3c2)n[nH]1	-3	-55	/	-2	-3
Cc1ccc(NC(=S)/C(=C(\[O-])c2ccc(Cl)s2)[n+]2cccc(CO)c2)cc1C	18	-1	1	-1	2
CC(=O)N[C@H]1C=C[C@@H](CC(=O)NCc2ccc(Cl)cc2)O[C@H]1CO	6	1	3	-1	-4
O=C(CN1C(=O)NC2(CCCc3ccccc32)C1=O)c1ccccc1F (stereo not given)	-9	-35*	-3	-2	/
C[C@@H]1CN([C@@H](C)CO)C(=O)Cc2cc(NC(=O)Nc3ccc(F)cc3)ccc2O[C@H]1CN(C)CC1CCCCC1	3	0	-3	-2	6
O=C(C[C@H]1CC[C@H]2[C@@H](COC[C@H](O)CN2C(=O)c2ccccc2)O1)N1CCOCC1	-16	-1	3	0	1
Cc1cc(NC(=O)c2ccc(F)cc2)no1	3	8	1	-1	/
Cc1noc(C)c1S(=O)(=O)Nc1ccc2c(c1)CC(=O)N([C@H](C)CO)C[C@@H](C)[C@@H](CN(C)C(=O)Nc1cccc3ccccc13)O2	6	-4	-4	0	4
CN1c2ccc(-c3ccc(F)cc3)cc2[C@H]2[C@H](CCN2S(=O)(=O)c2cccc(F)c2)[C@@H]1CO	-22	-1	14*	-1	4
C[C@H](CO)N1C[C@H](C)[C@@H](CN(C)C(=O)C2CC2)Oc2cc(-c3ccc(C(=O)N(C)C)cc3)ccc2S1(=O)=O	/	-2	3	/	/
COc1ccc(NC(=O)O/N=C/c2ccccc2Cl)cc1	7	-13*	-2	0	1
CCC(=O)Nc1ccc(C(=O)CSc2nnc(-c3ccccc3F)n2C2CC2)cc1	-7	/	/	7	6
COc1ccc(C2(c3ccc(OC)cc3)NC(=O)N(CC(=O)NC3(C#N)CCCC3)C2=O)cc1	-2	-2	0	-3	-1
